In PMC3913215 (Molecular microbiology, 2009):

Tests used:
[1] = tested on: AgrC-IHis / AgrC-ISensor, Kin; test: β-lactamase reporter assay, activation of AgrC-IHis / AgrC-ISensor, Kin; type: cell-based, S. aureus; conditions: Kin combined with AgrC-IHis versus AgrC-ISensor, His
[2] = tested on: AgrC-I N339D; test: β-lactamase reporter assay, AgrC-I N339D; type: cell-based, S. aureus; conditions: N-box mutant; varying concentrations of synthetic AIP
[3] = tested on: AgrC-II; conditions: background statement, no reference at the place; cited from earlier work
[4] = molecular target: WT AgrC-II; test: β-lactamase reporter assay, WT AgrC-II; type: cell-based, S. aureus; conditions: read-out: EC50 (no activation); P3-blaZ reporter cells, nitrocefin method
Method in brief: (§1)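 Agr-deficient S. aureus RN10829 derivatives lacking AIP production, carrying a chromosomal P3-blaZ fusion and agrP2-driven plasmid agrC (compatible plasmids for co-expression), grown to mid-exponential phase in CYGP or MH broth at 37 °C with shaking. Cells were plated and given increasing synthetic AIP. β-Lactamase was read by nitrocefin initial velocity as percent maximal activation. EC50 came from a four-parameter logistic fit. Two or three replicates.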

[5] = tested on: AgrC-ISensor (T104V, S107A, S116I); conditions: mutations in second extracellular loop; ref Geisinger et al., 2008; cited from earlier work
[6] = tested on: AgrC-IHis / AgrC-IΔ1-135, Kin; test: β-lactamase reporter assay, AgrC-IHis / truncated AgrC-IΔ1-135, Kin; type: cell-based, S. aureus; conditions: full-length AgrC-IHis with AgrC-IΔ1-135, Kin (Figure S5B)
[7] = tested on: AgrC-I G394A; test: β-lactamase reporter assay, AgrC-I G394A; type: cell-based, S. aureus; conditions: individual G-box glycine mutant; varying concentrations of synthetic AIP
[8] = tested on: AgrC-IHis (H239Q); test: β-lactamase reporter assay, AgrC-IHis; type: cell-based, S. aureus; conditions: H-box mutant; varying concentrations of synthetic AIP (Figure S1)
Method in brief: as §1

[9] = tested on: AgrC-I-GFP; test: β-lactamase reporter assay, AgrC-I-GFP; type: cell-based, S. aureus; conditions: C-terminal GFP fusion (Figure S2)
[10] = tested on: AgrC-I G396A; test: β-lactamase reporter assay, AgrC-I G396A; type: cell-based, S. aureus; conditions: individual G-box glycine mutant; varying concentrations of synthetic AIP
[11] = tested on: AgrC-IHis / AgrC-IKin; test: β-lactamase reporter assay, activation of co-expressed AgrC-IHis / AgrC-IKin; type: cell-based, S. aureus; conditions: co-expressed mutants
Method in brief: as §1

[12] = tested on: AgrC-ISensor, His / AgrC-ISensor, Kin; test: β-lactamase reporter assay, co-expressed AgrC-ISensor, His / AgrC-ISensor, Kin; type: cell-based, S. aureus
Method in brief: as §1

[13] = tested on: N-terminal truncations of AgrC-I; test: β-lactamase reporter assay, N-terminally truncated AgrC-I alone; type: cell-based, S. aureus; conditions: two truncated sensor domains, expressed alone (Figure S5A)

For AIP-I, the “increase in activation by AIP-I” value [1] is given as “approximately 30 -fold”, the receptor activation [2] is given as “only partially reduced receptor activation” and the “antagonism of AgrC-II” value [3] is given as “potent cross-group inhibitors”. For the same substance, the EC50 [4] was greater than 10 µM, the “reduction in sensitivity to AIP-I” value [5] was “about 50 -fold” and the “activation by AIP-I” value [6] was “significant activity”. The “maximal activation relative to full-length complementary pair” value [6] was “only a third of that observed for the full-length complementary pair”, the receptor activation [7] was “weaker activation than that seen with AgrC-I N339D” and the receptor activation [8] was “completely inactive”. For the same substance, the “receptor activation compared to WT” value [9] was “only slightly decreased compared to the WT receptor”, the receptor activation [10] was “weaker activation than that seen with AgrC-I N339D” and the “maximal activity compared to WT AgrC” value [11] was “moderately reduced compared to WT AgrC”. For the same substance, the “reduction in activity compared with WT sensor domains” value ([12]; AgrC-ISensor, His / AgrC-ISensor, Kin versus WT sensor domains) was “over 150 -fold”, the EC50 ([12]; co-expressed mutants, both sensor domains mutated) was 6.1 µM and the “activation by AIP-I” value [13] was “None of the resulting dimers, with two truncated sensor domains, displayed significant activity”.
